Results collected from several papers.
Lines come from different studies, so protocols differ.
CA12: Carbonic anhydrase 12 (CA12, Homo sapiens, UniProt O43570)
DRD3: D(3) dopamine receptor (DRD3, Homo sapiens, UniProt P35462)
GHSR: Growth hormone secretagogue receptor type 1 (GHSR, Homo sapiens, UniProt Q92847)
ACE: Angiotensin-converting enzyme (ACE, Homo sapiens, UniProt P12821)
GLP1R: Glucagon-like peptide 1 receptor (GLP1R, Homo sapiens, UniProt P43220)

N#C[Se]CCCCOc1ccc2c(-c3ccccc3)cc(=O)oc2c1  Ki (CA12; enzyme activity, inhibitor, stopped-flow): 0.296 µM
Cc1[nH]c(C)c(S(=O)(=O)Nc2ccc(S(=O)(=O)F)c(F)c2)c1C(=O)N1CCC(F)(F)C1  IC50 (DRD3; β-arrestin recruitment, antagonist): 6.5 µM
O=C(Nc1ccccc1)Nc1ccc2c(c1)C=CCP(=O)(O)O2  Ki (CA12; enzyme activity, inhibitor, stopped-flow): > 10 µM
CC[C@H](C)[C@H](NC(=O)[C@H](C)NC(=O)[C@H](CCCNC(=N)N)NC(=O)[C@H](CCC(=O)O)NC(=O)[C@H](CCCNC(=N)N)NC(=O)[C@H](CCC(=O)O)NC(=O)[C@H](CC(C)C)NC(=O)[C@H](CC(C)C)NC(=O)[C@H](CCCNC(=N)N)NC(=O)[C@H](CCCNC(=N)N)NC(=O)[C@H](CCC(N)=O)NC(=O)[C@H](Cc1c[nH]cn1)NC(=O)[C@H](CCC(=O)O)NC(=O)[C@@H]1CCCN1C(=O)[C@H](CO)NC(=O)[C@H](CC(C)C)NC(=O)[C@H](Cc1ccccc1)NC(=O)[C@H](Cc1c[nH]c2ccccc12)NC(=O)[C@H](CO)NC(=O)CN)C(=O)N1CCC[C@H]1C(=O)N1CCC[C@H]1C(=O)N1CCC[C@H]1C(=O)N1CCC[C@H]1C(=O)N[C@H](C(=O)N[C@H](C(=O)N1CCC[C@H]1C(=O)N[C@@H](CC(C)C)C(=O)O)C(C)C)C(C)C  EC50 (GHSR; calcium signal, agonist, fluorescence): 0.16 µM
O=C(Nc1ccc(Br)cc1)Nc1ccc2c(c1)C=CCP(=O)(O)O2  Ki (CA12; enzyme activity, inhibitor, stopped-flow): > 10 µM
CCC(CNc1nc(-c2cn3ccnc3cc2C)nc2ccccc12)c1ccccc1 (centres unmarked)  IC50 (Sodium-dependent dopamine transporter (SLC6A3, Homo sapiens, UniProt Q01959); transporter uptake, inhibitor, radiometric): 9.86 µM
CCOC(=O)c1ccc(OC(=O)CCCCCN=C(N)N)cc1  IC50 (Kallikrein-2 (Homo sapiens, UniProt P20151); enzyme activity, inhibitor): 0.426 µM
CC(C)C[C@H](NC(=O)[C@H](Cc1ccc(O)cc1)NC(=O)[C@@H](N)C(C)C)C(=O)N[C@@H](CCC(=O)O)C(=O)N[C@@H](CCC(N)=O)C(=O)O  IC50 (ACE; enzyme activity, inhibitor, absorbance): 27.9 µM
CC[C@H](C)[C@H](NC(=O)[C@H](C)NC(=O)[C@H](C)NC(=O)[C@H](CCC(=O)O)NC(=O)[C@H](CCCNC(=N)N)NC(=O)[C@H](CCC(=O)O)NC(=O)[C@H](CC(C)C)NC(=O)[C@H](CCSC)NC(=O)[C@H](CCCNC(=N)N)NC(=O)[C@H](CCCNC(=N)N)NC(=O)[C@H](CC(C)C)NC(=O)[C@H](Cc1c[nH]cn1)NC(=O)[C@H](CCC(=O)O)NC(=O)[C@@H]1CCCN1C(=O)[C@H](CO)NC(=O)[C@H](CC(C)C)NC(=O)[C@H](Cc1ccccc1)NC(=O)[C@H](Cc1ccc(O)cc1)NC(=O)[C@H](CO)NC(=O)CN)C(=O)N1CCC[C@H]1C(=O)N1CCC[C@H]1C(=O)N1CCC[C@H]1C(=O)N1CCC[C@H]1C(=O)N[C@H](C(=O)N1CCC[C@H]1C(=O)N1CCC[C@H]1C(=O)N[C@@H](CC(C)C)C(=O)O)C(C)C  IC50 (GHSR; calcium signal, antagonist, fluorescence): 1.37 µM
Cc1[nH]c(C)c(S(=O)(=O)Nc2ccc(S(F)(F)(F)(F)F)cc2)c1C(=O)N1CCC(F)(F)C1  IC50 (DRD3; β-arrestin recruitment, antagonist): 2.3 µM
O=C(Nc1cccc(Cl)c1)Nc1ccc2c(c1)C=CCP(=O)(O)O2  Ki (CA12; enzyme activity, inhibitor, stopped-flow): > 10 µM
CC(C)C[C@H](NC(=O)[C@H](CCC(=O)O)NC(=O)[C@H](C)NC(=O)[C@@H](NC(=O)[C@H](Cc1ccccc1)NC(=O)[C@H](CC(C)C)NC(=O)[C@H](CCCNC(=N)N)NC(=O)[C@H](C)NC(=O)[C@H](C)NC(=O)[C@H](CCCCN)NC(=O)[C@H](CCC(=O)O)NC(=O)[C@H](CO)NC(=O)[C@H](CC(C)C)NC(=O)[C@H](Cc1ccc(O)cc1)NC(=O)[C@H](CCC(=O)O)NC(=O)[C@H](CC(=O)O)NC(=O)[C@H](CC(C)C)NC(=O)[C@H](CC(C)C)NC(=O)[C@H](CCC(=O)O)NC(=O)[C@@H](NC(=O)[C@H](Cc1ccccc1)NC(=O)[C@H](CCC(=O)O)NC(=O)[C@H](CCC(=O)O)NC(=O)[C@H](CCC(=O)O)NC(=O)[C@H](C)NC(=O)[C@@H](N)CO)[C@@H](C)O)C(C)C)C(=O)N[C@@H](CCCCN)C(=O)N[C@@H](CCCCN)C(=O)O  IC50 (GLP1R; calcium signal, antagonist, fluorescence): 15.7 µM
COC(=O)c1ccc(NS(=O)(=O)c2c(C)[nH]c(C)c2C(=O)N2CCC(F)(F)C2)cc1Cl  IC50 (DRD3; β-arrestin recruitment, antagonist): 33 µM
O=C(Nc1ccc2c(c1)C=CCP(=O)(O)O2)c1ccc(F)cc1  Ki (CA12; enzyme activity, inhibitor, stopped-flow): 0.004 µM
CC[C@H](C)[C@H](NC(=O)[C@H](C)NC(=O)[C@H](C)NC(=O)[C@H](CCC(=O)O)NC(=O)[C@H](CCCNC(=N)N)NC(=O)[C@H](C)NC(=O)[C@H](CC(C)C)NC(=O)[C@H](CC(C)C)NC(=O)[C@H](CCCNC(=N)N)NC(=O)[C@H](CCCNC(=N)N)NC(=O)[C@H](CC(C)C)NC(=O)[C@H](Cc1c[nH]cn1)NC(=O)[C@H](CCC(=O)O)NC(=O)[C@@H]1CCCN1C(=O)[C@H](CO)NC(=O)[C@H](CC(C)C)NC(=O)[C@H](Cc1ccccc1)NC(=O)[C@H](Cc1ccc(O)cc1)NC(=O)[C@H](CO)NC(=O)CN)C(=O)N1CCC[C@H]1C(=O)N1CCC[C@H]1C(=O)N1CCC[C@H]1C(=O)N1CCC[C@H]1C(=O)N[C@H](C(=O)N[C@@H](CC(C)C)C(=O)N1CCC[C@H]1C(=O)N[C@@H](CC(C)C)C(=O)O)C(C)C  IC50 (GHSR; calcium signal, antagonist, fluorescence): 1.1 µM
CC(C)C[C@H](NC(=O)[C@@H](NC(=O)[C@@H](NC(=O)[C@@H]1CCCN1C(=O)[C@@H](N)CCC(=O)O)C(C)C)[C@@H](C)O)C(=O)N[C@H](C(=O)O)[C@@H](C)O  IC50 (ACE; enzyme activity, inhibitor): ~872 µM
O=C(Nc1ccc2c(c1)C=CCP(=O)(O)O2)c1ccc2ccccc2c1  Ki (CA12; enzyme activity, inhibitor, stopped-flow): 0.0272 µM
CC[C@H](C)[C@H](NC(=O)[C@H](Cc1ccccc1)NC(=O)[C@H](CCC(N)=O)NC(=O)[C@H](CCCNC(=N)N)NC(=O)[C@@H](NC(=O)[C@H](C)NC(=O)[C@H](CCCCN)NC(=O)[C@H](CCCNC(=N)N)NC(=O)[C@H](CCC(=O)O)NC(=O)[C@H](CC(C)C)NC(=O)[C@H](CC(C)C)NC(=O)[C@H](CCC(=O)O)NC(=O)[C@H](CO)NC(=O)[C@H](Cc1c[nH]c2ccccc12)NC(=O)[C@H](CC(C)C)NC(=O)[C@H](CO)NC(=O)[C@@H](NC(=O)[C@H](Cc1ccccc1)NC(=O)[C@H](CCC(=O)O)NC(=O)[C@H](CC(C)C)NC(=O)[C@H](CCC(=O)O)NC(=O)CNC(=O)[C@@H]1CCCN1)[C@@H](C)O)C(C)C)C(=O)N[C@@H](CCC(=O)O)C(=O)N[C@@H](CC(=O)O)C(=O)N[C@@H](CC(C)C)C(=O)N[C@@H](CCCCN)C(=O)N[C@@H](CCCCN)C(=O)O  IC50 (GLP1R; calcium signal, antagonist, fluorescence): 0.874 µM
O=C(Nc1ccc2c(c1)C=CCP(=O)(O)O2)c1ccccc1I  Ki (CA12; enzyme activity, inhibitor, stopped-flow): 0.0069 µM
CC(C)[C@H](NC(=O)[C@@H](N)CCC(=O)O)C(=O)N[C@@H](CC(N)=O)C(=O)N[C@@H](Cc1ccc(O)cc1)C(=O)N[C@@H](CC(=O)O)C(=O)O  IC50 (ACE; enzyme activity, inhibitor): ~1550 µM
